Source: the RNAGym collection of RNA variant scans (doi:10.1038/nmeth.2970)

B1: NELF-E aptamer (parent)
chain: CCCAACGACUGCCGAGCGAGAUUACGCUUGAGCGCCCCACUGAGGAUGCCCACGGGCGAUUGGGGCACGG

Variants of: B1
Assay: HiTS-RAP
Details: with NELF-E (Drosophila)
Method in brief: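 Kd came from weighted Hill fits to the first binding curve, with intensities normalised to sequencing intensity and averaged per sequence, keeping only fits whose variance was below 1,000,000. That curve was imaged on an Illumina GAIIx flowcell, where sequenced aptamer DNA templates with a T7 promoter and ter site had been transcribed in situ by T7 RNA polymerase and halted by GST-Tus (30 minutes, 37°C). Before each image, clusters equilibrated for 30 minutes at room temperature with NELF-E-mOrange at 0.064 to 1000 nM in HEPES binding buffer.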

Variant	Kd [nM]
CCCAUCGAGUGCCGAGCGAGAUUACGCUUGAGCGCCCCACUGAGGAUGCCCACGGGCGAUUGGGGCACGG [A5U C9G]	6.45
CCCGCCGACUGCCGAGCGAGAUUACGCUUGAGCGCCCCACUGAGGAUGCCCACGGGCGAUUGGGGCACGG [A4G A5C]	6.45
CCCAACGACUGCCUUGCGAGAUUACGCUUGAGCGCCCCACUGAGGAUGCCCACGGGCGAUUGGGGCACGG [G14U A15U]	6.94
CCCACCGAGUGCCGAGCGAGAUUACGCUUGAGCGCCCCACUGAGGAUGCCCACGGGCGAUUGGGGCACGG [A5C C9G]	7.82
CCCAACGGCUGCCGAGCGAGAUUACGCUUGAGCGCCCCACUGAGGAUGCCCACGGGCGAUUGGGACACGG [A8G G65A]	5.32
CCCAGCGACGGCCGAGCGAGAUUACGCUUGAGCGCCCCACUGAGGAUGCCCACGGGCGAUUGGGGCACGG [A5G U10G]	5.47
CCCAAAGACUUCCGAGCGAGAUUACGCUUGAGCGCCCCACUGAGGAUGCCCACGGGCGAUUGGGGCACGG [C6A G11U]	6.57
CCCAACGACAUCCGAGCGAGAUUACGCUUGAGCGCCCCACUGAGGAUGCCCACGGGCGAUUGGGGCACGG [U10A G11U]	7.2
CCCAACGACUGCCGAGCGAGAUUACGCUUGAGCGCCCCACAGAGGAUGCCCACGGGCGAUUGGGGUACGG [U41A C66U]	85.7
CCCGACGACUGCCGAGCGAGACUACGCUUGAGCGCCCCACUGAGGAUGCCCACGGGCGAUUGGGGCACGG [A4G U22C]	4.86
CCCAACGACUGCGGAGCGAGAUUACGCUUGAGCGCCCCACUGAGGAUGCCCACGGACGAUUGGGGCACGG [C13G G56A]	6.97
CCCAACGACUGCCGAGCGAGAUUACGCUUGAGCGCCCCACUGAGAAUGCCCACGGGCGAUUGGGGCACGG [G45A]	47.8
CCCUACGACUGCCGAGCGAGUUUACGCUUGAGCGCCCCACUGAGGAUGCCCACGGGCGAUUGGGGCACGG [A4U A21U]	6.22
CCCAACGAGUGCCGAGCGAGAUUACGCUUGAGUGCCCCACUGAGGAUGCCCACGGGCGAUUGGGGCACGG [C9G C33U]	5.9
CCCAAUGACUGCUGAGCGAGAUUACGCUUGAGCGCCCCACUGAGGAUGCCCACGGGCGAUUGGGGCACGG [C6U C13U]	5.09
CCCAACGACUGCCGAGCGAGAUUACGCUGGUGCGCCCCACUGAGGAUGCCCACGGGCGAUUGGGGCACGG [U29G A31U]	6.06
CCCAACGACUGCCGAGCGAGAUGACGCUUGAGCGCCCCACUGAGGAUGCCCACGGGCGAUAGGGGCACGG [U23G U61A]	31
CCCAACGAGUGCCGAGCGAGAUUACGCUUGAGCGCCACACUGAGGAUGCCCACGGGCGAUUGGGGCACGG [C9G C37A]	15.8
CCCAACGACUGCGGAGUGAGAUUACGCUUGAGCGCCCCACUGAGGAUGCCCACGGGCGAUUGGGGCACGG [C13G C17U]	5.43
CCCAACGACUGCCGAGCGAGAUUACGCUUGAGCGCCCCGCGGAGGAUGCCCACGGGCGAUUGGGGCACGG [A39G U41G]	6.74

Variant	Kd [nM]
CCCAACGACGGCCGCGCGAGAUUACGCUUGAGCGCCCCACUGAGGAUGCCCACGGGCGAUUGGGGCACGG [U10G A15C]	3.77
CCCAACGACUGCCGAGGGAGAUUACGCUUGAGCGCCCCACUGAGGAUGCCCACGAGCGAUUGGGGCACGG [C17G G55A]	7.03
CCCAACGACUGCCGAGCGAGACUACGCUUGAGCGCCCCACGGAGGAUGCCCACGGGCGAUUGGGGCACGG [U22C U41G]	5.5
CCCAACGACUGCCGAGCGAGAUUACGCUUGAGCGCCCCACUGAGGAUGCCCACGGGCGAUUGGCUCACGG [G64C G65U]	5.12
CCCAACGACGGCCGAGCGAGAUUACGCUUGAGCGCCCCACUGAGGAUACCCACGGGCGAUUGGGGCACGG [U10G G48A]	8.83
CCCAUCGACUGCCUAGCGAGAUUACGCUUGAGCGCCCCACUGAGGAUGCCCACGGGCGAUUGGGGCACGG [A5U G14U]	6.34
CCCAACGACGGCCGAGCGAGAGUACGCUUGAGCGCCCCACUGAGGAUGCCCACGGGCGAUUGGGGCACGG [U10G U22G]	4.87
CCCAACGACUGCCGAGCGAGAUUAGCCUUGAGCGCCCCACUGAGGAUGCCCACGGGCGAUUGGGGCACGG [C25G G26C]	6
CCCGACGACUGCCGAGCGAGAUUACGCUUGAGCGCCCCACUGAGGGUGCCCACGGGCGAUUGGGGCACGG [A4G A46G]	37.6
CCCAUGGACUGCCGAGCGAGAUUACGCUUGAGCGCCCCACUGAGGAUGCCCACGGGCGAUUGGGGCACGG [A5U C6G]	5.7
CCCAACGACUGCCGAGCGAGAUUACGCUUGAGCGCCCCACUGAGGUGGCCCACGGGCGAUUGGGGCACGG [A46U U47G]	5.55
CCCAAGGACUGCCGAGCGAGAUUACGCUUGAGCGCCUCACUGAGGAUGCCCACGGGCGAUUGGGGCACGG [C6G C37U]	23.4
CCCAACGACUGCCGAGCGAGAUUACGCUGGAGCGCCCCACUGAGGAUGCCAACGGGCGAUUGGGGCACGG [U29G C51A]	8.11
CCCAACGACUGGCGAGCGAGAUUACUCUUGAGCGCCCCACUGAGGAUGCCCACGGGCGAUUGGGGCACGG [C12G G26U]	5.65
CCCAACGGCUGCCGAGCGAGAUUACGCUUGAGCGCCCCACUGAGGGUGCCCACGGGCGAUUGGGGCACGG [A8G A46G]	17.8
CCCAACGACUGCCGAGCGAGAUUACGCUUGGGCGCCCCGCUGAGGAUGCCCACGGGCGAUUGGGGCACGG [A31G A39G]	14.3
CCCUACGACUGCCGAGCGAGAUGACGCUUGAGCGCCCCACUGAGGAUGCCCACGGGCGAUUGGGGCACGG [A4U U23G]	6.29
CCCAACGACUGCCAAGCGAGAUUACGCUUGAGCGCCCCACUGAGGAUGCCCACGGGCGAUUGAGGCACGG [G14A G63A]	12
CCCAACGACUGCCGAGCGAGAUUACGCUUGAGCGUCCCACUGAGGAUGCCCACGGGCGAUUGGGGCACGG [C35U]	13
